The list is not random: actives were taken first. Their share in the collection is about 2.6%.
esBAF inh = blocks esBAF chromatin remodeling in mouse ES cells; Bmi1-luciferase knock-in reporter, 24 h; 100% = twice the neutral-well signal; reporter increase, % at 12.5 µM; 350,000 tested, 2% active; in the data active = activation above about 40%; inconclusive = no clear call, values can overlap the other calls;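 also: a rise in the Bmi1 reporter signal indicates esBAF inhibition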
ARFGAP1 inh = inhibits rat ARF GTPase activating protein 1; Arfgap1-stimulated ARF1 GTP hydrolysis, GDP FP detection; Q62848; inhibition, % at 16.5 µM; 360,000 tested, 0.26% active;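 active = inhibition above a per-plate limit, mean inhibition of low control wells plus 3 SD, cut at about 25% in these data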
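Replicates: Single well per compound | Assay system: Truncated rat Arfgap1 GAP domain | Control set: No-Arfgap1 wells (100%) versus DMSO full-reaction wells (0%) | Times: Enzyme reaction 120 min at 25 °C after 20 min preincubation | Reagent: Human ARF1(Δ1-17)-GTP substrate | Measured by: Tracer-displacement fluorescence polarization with EDTA stop, 620/688 nm | Measure: Percent inhibition of Arfgap1-stimulated GTP hydrolysis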
ASAP1 inh = inhibitors of human ASAP1 ArfGAP activity. Q9ULH1. ASAP1-stimulated ARF1 GTP hydrolysis, GDP FP detection. inhibition, % at 16.5 µM. 360,000 tested, 0.19% active. AID 624377; in the data active = inhibition above about 25%
Target sequence (Q9ULH1 325-724 limits assumed): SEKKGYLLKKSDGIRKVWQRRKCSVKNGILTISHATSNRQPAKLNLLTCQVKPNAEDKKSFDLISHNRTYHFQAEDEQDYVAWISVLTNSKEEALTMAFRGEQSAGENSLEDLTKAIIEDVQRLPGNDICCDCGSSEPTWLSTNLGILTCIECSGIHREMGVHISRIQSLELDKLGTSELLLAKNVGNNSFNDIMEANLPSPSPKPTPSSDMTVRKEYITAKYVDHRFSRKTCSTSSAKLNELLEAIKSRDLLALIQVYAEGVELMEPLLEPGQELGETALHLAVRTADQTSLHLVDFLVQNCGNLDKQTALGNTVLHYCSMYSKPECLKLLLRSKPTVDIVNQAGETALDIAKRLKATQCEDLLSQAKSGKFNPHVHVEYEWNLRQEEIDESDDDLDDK
SMARCA2 act = activators of SMARCA2 function; activation, % at 9.1 µM; 370,000 tested, 1% active; MG213 cells, MMTV-luciferase reporter, dexamethasone, overnight; in the data active = activation above about 7.8%
SMARCA2 conf = confirmation of SMARCA2 (BRM) function activators | shares compounds with SMARCA2 act | MG213 cells, MMTV-luciferase with dexamethasone, luminescence, overnight; MG213 cells expressing E1A, Rb sequestered; DMSO wells 0%, reference activator 100% | activation, % at 9.1 µM | 3,500 tested, 30% active | AID 652260;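 active = activation above its plate's cutoff, the mean activation of tested wells plus 3 SD, cut at about 7.9% in these data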
GAL4-VP16 Luc = activates GAL4-VP16 luciferase, flagging SMARCA2 activator hits; activation, % at 9.1 µM; HEK293 GAL4-VP16 pG5luc reporter, luciferase luminescence; scaled: DMSO wells 0%, SAHA wells 100%; 3,500 tested, 41% active; shares compounds with SMARCA2 act;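 active = activation above the solvent-only control well mean plus 3 SD, averaged across control plates, cut at about 5.2% in these data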
Hits are given with their value; 0 = inactive; ? = inconclusive; - = no result shown.

SMILES	esBAF inh	ARFGAP1 inh	ASAP1 inh	SMARCA2 act	SMARCA2 conf	GAL4-VP16 Luc
COc1ccc(C(=O)OCC(=O)Nc2ccc(F)c(F)c2F)cc1OC	0	0	0	10.1	0	0
Cc1ccc(C(=O)NCCCc2ccccc2)c(C)c1	-	0	0	10.4	13.3	8.5
O=C(Nc1ccccc1)NC1CCCCCCC1	-	0	0	11.9	0	0
O=C(COC(=O)c1ccccc1NS(=O)(=O)c1cccs1)NCC12CC3CC(CC(C3)C1)C2	-	0	0	8.9	0	0
CCOC(=O)c1cc2ccc3ccccc3c2oc1=O	0	0	0	0	-	-
CC(C)NC(=O)Nc1ccc2c(c1)C(=O)N([C@H](C)CO)C[C@H](C)[C@@H](CN(C)C(=O)C1CCCCC1)OCCCC[C@@H](C)O2	0	-	-	-	-	-
COc1ccccc1CN1CCSCC1	-	0	0	9.8	0	0
O=C(c1csc(Nc2cccc3ccccc23)n1)N1CCCC1	0	0	0	0	-	-
CCC(=O)N1C(Cc2ccccc2)COC1(C)C (stereo not drawn)	-	0	0	8.9	0	0
CS(=O)(=O)c1ccc2nc(NC(=O)c3ccccc3)sc2c1	0	0	0	0	-	-
CC(Oc1ccc(Cl)cc1Cl)c1nc(-c2ccc(NC(=O)c3cccnc3)cc2)no1 (stereo not drawn)	0	0	0	0	-	-
Cc1csc(NC(=O)c2ccc[nH]c2=O)n1	0	0	0	9.1	13.4	9.8
Cc1cc(NC(=O)c2ccco2)sc1C	0	0	0	9.1	12.1	11.3
S=C(NCc1cccs1)Nc1cccc(Cl)c1	0	-	-	-	-	-
Cc1ccc(-c2nc(CS(=O)(=O)CC(=O)NCCCN(Cc3ccccc3)C(C)C)c(C)o2)cc1	0	0	0	0	-	-
CCOC(=O)Cc1c(C)nc2c(-c3ccccc3)c(C)nn2c1C	0	0	0	12	0	0
N=c1c2c(-c3ccccc3)c(-c3ccccc3)n(Cc3ccccc3)c2ncn1CCO	0	0	0	8.7	0	0
C[C@H]1CN([C@@H](C)CO)C(=O)CCCn2nncc2CO[C@H]1CN(C)C(=O)Nc1ccc(C(C)(C)C)cc1	0	-	-	-	-	-
Cc1ccc(NC(=O)c2cc(-c3ccccc3O)n[nH]2)cc1Cl	0	0	0	0	-	-
CC(=O)Nc1nc(=O)c2ccccc2s1	0	0	0	8.3	0	0
Cc1ccsc1C(=O)OCC(=O)NCCC1=CCCCC1	-	0	0	8.4	9.7	0
CC(C)c1ccc(NCCC(=O)c2cccs2)cc1	-	0	0	0	-	-
CC(C)CC1NC(=O)N(CC(=O)Nc2cccc(Br)c2)C1=O (stereo not drawn)	0	0	0	9.6	0	0
COc1ccccc1C(=O)OCCc1ccccc1	78	0	0	11	0	6.5
C[C@H](CO)N1C[C@H](C)[C@H](CN(C)S(=O)(=O)c2ccc(F)cc2)Oc2ccc(NC(=O)Cn3cnnn3)cc2CC1=O	0	-	-	-	-	-
SMILES	esBAF inh	ARFGAP1 inh	ASAP1 inh	SMARCA2 act	SMARCA2 conf	GAL4-VP16 Luc
Cc1ccc(C(=O)Nc2nc3ccccc3c(=O)s2)cc1	0	0	0	17.2	0	6.3
CO[C@@H]1CN(C)C(=O)c2ccc(NS(=O)(=O)c3cn(C)cn3)cc2OC[C@H](C)NC[C@H]1C	0	-	-	-	-	-
COc1ccc(CC(=O)OCC(=O)c2c[nH]c3ccccc23)cc1	0	0	0	0	-	-
O=C(Nc1nc(=O)c2ccccc2s1)c1ccccc1	-	0	0	24.0	0	9.6
CCOc1ccc(NC(=O)C/C(C)=N/NC(=O)c2cnccn2)cc1	0	0	0	8.9	0	0
C[C@@H]1CN([C@H](C)CO)C(=O)c2cc(NC(=O)CCN3CCOCC3)ccc2O[C@@H]1CN(C)C	0	-	-	-	-	-
CCOC(=O)/C(C#N)=C/c1c(Oc2cc(C)cc(C)c2)nc2ccccn2c1=O	-	0	0	8.2	0	0
C/C(=N/NC(=O)c1ccccn1)c1c[nH]c2ccccc12	55	0	0	16	12	0
CCOC(=O)c1sc(NC(=O)Cc2ccc(F)cc2)nc1C	-	0	0	8.4	0	0
C[C@@H]1CN([C@H](C)CO)C(=O)c2cc(-c3cccc(C#N)c3)cnc2O[C@H]1CN(C)C(=O)C1CCOCC1	0	-	-	-	-	-
C[C@@H]1CN([C@H](C)CO)C(=O)c2cc(C#CCN(C)C)cnc2O[C@H]1CN(C)Cc1ccccn1	0	-	-	-	-	-

Assay outcomes from PubChem BioAssay.
